Results on six molecules are retold here after ChEMBL document CHEMBL1122181 (J Med Chem, 1982).

Each structure is given as a SMILES string. Calls of active or inactive are those of the source. No cut-off for these calls is given here.

For assay [1], the system named is Mus musculus. Nature of the assay: Analgesic activity was determined by writhing test after subcutaneous administration in mice. The assay is classed as functional. The following applies: sc. An outline of the steps:
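Phenylquinone-induced writhing; compound given subcutaneously in distilled water. Potency derived by probit analysis, reported with 95% confidence limits.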
On the technique in general: In writhing tests, fewer writhes than in controls are read as antinociception.

For assay [2], the system named is Mus musculus. The assay is described as follows: Analgesic activity was determined by tail flick assay after subcutaneous administration in mice. The assay is classed as functional. The conditions noted are these: sc. An outline of the steps: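 Tail-flick method; compound given subcutaneously in normal saline. Potency derived by probit analysis, reported with 95% confidence limits.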

The test system of assay [3] is Mus musculus. The assay is described as follows: Analgesic activity was determined by tail flick assay after subcutaneous administration in mice; Inactive. Type of assay: functional, organism-based. A general note: Hot-plate and tail-flick tests time the reaction to a heat stimulus.

What is called ED50 is the dose at which the effect has come halfway, by size or by number of responders.

With `CN1CC[C@]23c4c5ccc(O)c4O[C@H]2[C@@H](O)C=C[C@H]3[C@H]1C5` [MORPHINE], the results for the ED50 in the assay on Mus musculus [1] and with Mus musculus [2] were 0.46 mg/kg and 4.06 mg/kg, respectively.

Turning to `COc1ccc2c(c1)C13CCCCC1C(C2)N(C)CC3` (stereo not drawn) [RACEMETHORPHAN], the ED50 in the assay on Mus musculus [1] came to 0.64 mg/kg; in the assay with Mus musculus [2] it was 6.78 mg/kg.

With `CN1CCC23c4c5ccc(OC(C)(C)C)c4O[C@H]2[C@@H](O)C=CC3C1C5` (some centres not stated), in the assay on Mus musculus [3], the ED50 entry is “inactive”. In the assay on Mus musculus [1], the ED50 is 26.8 mg/kg.

As to `CN1CCC23CCCCC2C1Cc1ccc(OC(C)(C)C)cc13` (configuration not stated), the figures for the ED50 in the assay with Mus musculus [1] and in the assay with Mus musculus [2] were 5 mg/kg and 5.81 mg/kg, respectively.

With `CN1CC[C@]23CCCC[C@H]2[C@H]1Cc1ccc(O)cc13` [LEVORPHANOL], the 50% effective dose (ED50) in the assay on Mus musculus [1] came out at 0.1 mg/kg; with Mus musculus [2] it was 1.3 mg/kg.

Take `COc1ccc2c3c1O[C@H]1[C@@H](O)C=C[C@H]4[C@@H](C2)N(C)CC[C@@]341` [CODEINE]: the figures for the ED50 with Mus musculus [1] and in the assay with Mus musculus [2] were 2.3 mg/kg and 39 mg/kg, respectively.
